The source of these data is ChEMBL document CHEMBL4359882, “Synthesis, molecular docking, and QSAR study of bis-sulfonamide derivatives as potential aromatase inhibitors” (Bioorg Med Chem, 2019).

For one assay, the system named is T47D. Put plainly: Cytotoxicity against human T47D cells assessed as reduction in cell growth measured after 48 hrs by MTT assay. The format is functional, cell-based. In outline: (§1)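 T47-D cells kept in RPMI-1640 with 2 mM L-glutamine, insulin, 4.5 g/L glucose and 10% FBS. MRC-5 cells kept in DMEM with 10% FBS. Cells seeded at 10,000-20,000 per well and preincubated 24 h at 37 °C in 5% CO2. Serial dilutions added, then incubated 48 h. MTT for 2-4 h, formazan dissolved in DMSO, read at 550/650 nm. IC50 is the concentration giving 50% growth inhibition.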

The test system of a further assay is MRC5. Put plainly: Cytotoxicity against human MRC5 cells assessed as reduction in cell growth measured after 48 hrs by MTT assay. The format is cell-based. As to conditions: MRC5, 48 h. The gist of the method: as §1
(Tetrazolium assays rely on reduction of a dye to a coloured formazan, in cell work by metabolically active cells.)

In a further assay the target is T1, Aromatase (Homo sapiens, UniProt P11511).
T1 sequence (P11511 whole entry): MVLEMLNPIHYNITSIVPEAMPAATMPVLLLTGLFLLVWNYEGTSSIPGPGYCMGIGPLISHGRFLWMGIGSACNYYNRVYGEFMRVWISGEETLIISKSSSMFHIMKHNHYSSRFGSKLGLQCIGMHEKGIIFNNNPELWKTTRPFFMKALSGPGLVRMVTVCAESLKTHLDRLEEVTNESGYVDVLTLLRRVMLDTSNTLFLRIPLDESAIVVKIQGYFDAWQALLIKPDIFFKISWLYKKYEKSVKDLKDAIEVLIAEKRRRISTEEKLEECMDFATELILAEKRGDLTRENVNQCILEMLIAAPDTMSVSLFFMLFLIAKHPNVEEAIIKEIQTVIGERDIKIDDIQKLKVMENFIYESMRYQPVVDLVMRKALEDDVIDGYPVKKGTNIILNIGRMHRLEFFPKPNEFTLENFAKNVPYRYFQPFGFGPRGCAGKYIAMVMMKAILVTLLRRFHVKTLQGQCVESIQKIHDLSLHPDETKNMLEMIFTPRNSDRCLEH
The assay can be described thus: Inhibition of recombinant human aromatase expressed in baculovirus infected insect cells using O-benzyl fluorescein benzyl ester as substrate in presence of NADPH generating system by fluorescence based analysis.

A further assay is filed under the species Homo sapiens. The assay can be described thus: Selectivity index, ratio of IC50 for human MRC5 cells by MTT assay to IC50 for human recombinant aromatase expressed in baculovirus infected insect cells.
Setting [1] is: Homo sapiens, T47D, 48 h, read-out: IC50.

One may read the IC50 as the concentration at which inhibition is half-maximal. For the compound `COc1cccc2c1C(=O)c1c(O)c3c(c(O)c1C2=O)C[C@@](O)(C(=O)CO)C[C@@H]3O[C@H]1C[C@H](N)[C@H](O)[C@H](C)O1` [DOXORUBICIN], the half-inhibitory concentration (IC50) in the assay with T47D (setting [1]) was found to be 0.88 µM; in the assay with MRC5 it was 2.19 µM.

Turning to `O=S(=O)(NCc1cccc(CNS(=O)(=O)c2ccc(C(F)(F)F)cc2)c1)c1ccc(C(F)(F)F)cc1`, the IC50 turned out to be 75.4 µM with T47D (setting [1]), 0.43 µM on Aromatase and 74.6 µM with MRC5. Further, in the assay filed under Homo sapiens, the Ratio IC50 came out at 173.

For the compound `O=S(=O)(NCc1cccc(CNS(=O)(=O)c2ccc3ccccc3c2)c1)c1ccc2ccccc2c1`, the results for the IC50 with T47D (setting [1]), at Aromatase and with MRC5 were over 50 µg/mL, 0.21 µM and over 50 µg/mL, respectively. In the assay listed under Homo sapiens, the Ratio IC50 was over 461.

With `Cc1cc(C)c(C)c(S(=O)(=O)NCc2cccc(CNS(=O)(=O)c3c(C)c(C)cc(C)c3C)c2)c1C`, the IC50 is 30.9 µM in the assay on T47D (setting [1]), 3.2 µM on Aromatase and 80.9 µM with MRC5. Also, the Ratio IC50 in the assay listed under Homo sapiens was determined as 25.3.

In the case of `O=S(=O)(NCc1cccc(CNS(=O)(=O)c2ccc(Br)cc2)c1)c1ccc(Br)cc1`, the IC50 entry was “Nd(Insoluble)” with T47D (t47d), 0.06 µM on Aromatase and over 50 µg/mL in the assay with MRC5. Further, the Ratio IC50 in the assay filed under Homo sapiens is over 1450.

As to `N#Cc1ccc(S(=O)(=O)NCc2cccc(CNS(=O)(=O)c3ccc(C#N)cc3)c2)cc1`, the IC50 in the assay with T47D (setting [1]) was 69.3 µM; at Aromatase it was 0.16 µM; in the assay on MRC5 it was over 50 µg/mL. Besides, in the assay filed under Homo sapiens, the Ratio IC50 was over 670.

Consider `O=S(=O)(NCc1cccc(CNS(=O)(=O)c2ccc(Cl)cc2)c1)c1ccc(Cl)cc1`, for which the IC50 in the assay with T47D (setting [1]) is 37.5 µM; at Aromatase, 0.05 µM; in the assay on MRC5 it was 68.5 µM. For the same compound, the Ratio IC50 in the assay filed under Homo sapiens was found to be 1370.

In the case of `N#Cc1ccc(S(=O)(=O)NCc2ccc(CNS(=O)(=O)c3ccc(C#N)cc3)cc2)cc1`, the IC50 in the assay with T47D (setting [1]) is over 50 µg/mL; at Aromatase it was 0.66 µM; in the assay with MRC5, 92.8 µM. In addition, the Ratio IC50 in the assay listed under Homo sapiens was 141.

`CC(=O)c1ccc(S(=O)(=O)NCc2cccc(CNS(=O)(=O)c3ccc(C(C)=O)cc3)c2)cc1`: the IC50 with T47D (setting [1]) is over 50 µg/mL; on Aromatase, 0.28 µM; with MRC5, over 50 µg/mL. Further, in the assay filed under Homo sapiens, the Ratio IC50 is over 357.

Take `O=[N+]([O-])c1ccc(NC(=S)NCc2cccc(CNC(=S)Nc3ccc([N+](=O)[O-])cc3)c2)cc1`: on Aromatase, the IC50 turned out to be 0.8 µM.

`O=[N+]([O-])c1cccc(S(=O)(=O)NCc2cccc(CNS(=O)(=O)c3cccc([N+](=O)[O-])c3)c2)c1`: the IC50 was over 50 µg/mL in the assay with T47D (setting [1]), 2.75 µM on Aromatase and over 50 µg/mL with MRC5. Besides, in the assay filed under Homo sapiens, the Ratio IC50 was over 35.9.

Regarding `O=S(=O)(NCc1cccc(CNS(=O)(=O)c2ccc(F)cc2)c1)c1ccc(F)cc1`, the IC50 entry was “Nd(Insoluble)” in the assay with T47D (t47d), 2.19 µM at Aromatase and over 50 µg/mL with MRC5. Moreover, the Ratio IC50 in the assay filed under Homo sapiens was over 50.5.

As to `Cc1ccc(S(=O)(=O)NCc2cccc(CNS(=O)(=O)c3ccc(C)cc3)c2)cc1`, the IC50 with T47D (setting [1]) is 43.9 µM; at Aromatase it was 0.13 µM; in the assay on MRC5 it was over 50 µg/mL. Moreover, the Ratio IC50 in the assay filed under Homo sapiens was over 865.

Turning to `COc1ccc(S(=O)(=O)Nc2cccc(NS(=O)(=O)c3ccc(OC)cc3)c2)cc1`, the results for the IC50 with T47D (setting [1]), at Aromatase and with MRC5 were over 50 µg/mL, 0.53 µM and over 50 µg/mL, respectively. Also, the Ratio IC50 in the assay listed under Homo sapiens was over 210.

As for `O=[N+]([O-])c1ccccc1S(=O)(=O)NCc1cccc(CNS(=O)(=O)c2ccccc2[N+](=O)[O-])c1`, the IC50 with T47D (setting [1]) is 75.4 µM; at Aromatase it was 3.67 µM; with MRC5, over 50 µg/mL. For the same compound, the Ratio IC50 in the assay filed under Homo sapiens was over 26.9.

Take `O=[N+]([O-])c1ccc(S(=O)(=O)NCc2cccc(CNS(=O)(=O)c3ccc([N+](=O)[O-])cc3)c2)cc1`: the IC50 is 39.3 µM in the assay with T47D (setting [1]), 0.37 µM on Aromatase and over 50 µg/mL with MRC5. Besides, in the assay listed under Homo sapiens, the Ratio IC50 is over 267.

On to `O=S(=O)(Nc1cccc(NS(=O)(=O)c2ccc(Cl)cc2)c1)c1ccc(Cl)cc1`, for which the IC50 with T47D (setting [1]) stood at 87.2 µM; at Aromatase, 0.78 µM; in the assay on MRC5, 63.1 µM. Also, in the assay listed under Homo sapiens, the Ratio IC50 was 80.9.

In the case of `Nc1cccc(S(=O)(=O)NCc2cccc(CNS(=O)(=O)c3cccc(N)c3)c2)c1`, the IC50 with T47D (setting [1]) is 90.6 µM; on Aromatase, 3.3 µM; with MRC5, over 50 µg/mL. Further, the Ratio IC50 in the assay filed under Homo sapiens was over 33.9.

Turning to `Cc1cc(C)c(C)c(S(=O)(=O)NCc2ccc(CNS(=O)(=O)c3c(C)c(C)cc(C)c3C)cc2)c1C`, the IC50 was over 50 µg/mL with T47D (setting [1]), over 12.5 µM at Aromatase and 16.3 µM with MRC5.

As for `S=C(NCc1cccc(CNC(=S)Nc2ccc(Cl)cc2)c1)Nc1ccc(Cl)cc1`, on Aromatase, the IC50 is 5.5 µM.

Turning to `COc1ccc(S(=O)(=O)NCc2cccc(CNS(=O)(=O)c3ccc(OC)cc3)c2)cc1`, the IC50 in the assay with T47D (setting [1]) was 75.3 µM; at Aromatase it was 11.6 µM; in the assay with MRC5, over 50 µg/mL. In addition, in the assay listed under Homo sapiens, the Ratio IC50 was over 9.04.
